Screens: PubChem, several laboratories
Granule exo inh = blocks lytic granule exocytosis | TALL-104 LAMP-1 surface exposure, flow cytometry; cells stimulated with thapsigargin and PMA | inhibition, % at 10 µM | 360,000 tested, 0.66% active | AID 651702;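 active = inhibition above about 55%, limit read from the data; inconclusive = no clear call, values can overlap the other calls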
Cardio protect = protects H9c2 cardiomyocytes from peroxide injury; H2O2 injury protection, ATPLite, 2 h; protection from H2O2 cell death, % at 20 µM; 360,000 tested, 0.63% active;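 active = compounds giving at least 50% protection of heart cells from peroxide-induced death in the single-dose screen, raw or plate-pattern-corrected value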
HNF4A DNA FP = change in binding of human HNF4 alpha to DNA; HNF4a-FITC DNA binding, fluorescence polarization, 1 h; 360,000 tested, 0.3% active; P41235; activity change, % at 10 µM; AID 1224865; in the data active = activity change above about 30%, passing the limit was not always enough
Myeloid diff MLP = myeloid differentiation induction; ER-HoxA9 myeloid progenitors, lysozyme-GFP differentiation, flow cytometry; calls only at 10 µM; 360,000 tested, 1% active; AID 624256;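 active = normalized GFP-positive differentiation at or above the plate's own cutoff, the solvent-only control mean plus 3 SD; inconclusive = no clear call, values can overlap the other calls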;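 note: cells exposed to compound for four days before flow analysis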
Pemphigus Ab inh = inhibitors of pemphigus antibody binding to human desmoglein-3 | P32926 | binding (percent of control), % at 10 µM | AID 588358 | 310,000 tested, 0.48% active | DSG3-coupled beads, scFv-anti-DSG3-GFP binding, flow cytometry; stronger effect = lower value;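 active = binding more than 3 SD below its plate's average and above zero; inconclusive = below that plate limit but binding exactly zero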;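 note: hits lower antibody fragment binding to DSG3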
SENP1 inh = inhibitors of human SENP1 SUMO protease catalytic domain. Q9P0U3. recombinant SENP1 catalytic domain, CyPet-SUMO1-YPet FRET cleavage. inhibition, % at 10 µM. 360,000 tested, 0.21% active;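 active = inhibition at least 30% at 10 µM, raw YFP signal under a set limit, fluorescence ratio 0.5 to 1.5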
Target sequence (Q9P0U3 419-644 limits assumed): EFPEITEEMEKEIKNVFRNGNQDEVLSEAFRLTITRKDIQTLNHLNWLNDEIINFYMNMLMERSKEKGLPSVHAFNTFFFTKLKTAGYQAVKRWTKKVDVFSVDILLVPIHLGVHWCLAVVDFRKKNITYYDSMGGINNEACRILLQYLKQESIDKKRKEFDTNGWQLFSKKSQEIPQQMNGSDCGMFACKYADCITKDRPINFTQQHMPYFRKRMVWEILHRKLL
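Assay system: hSENP1 catalytic domain, recombinant. Amount: SENP1 enzyme, 20 pM final. Schedule: 50 min reaction, RT, dark. Technique: FRET, CFP and YFP emission. Control set: no-enzyme wells low, DMSO-plus-enzyme wells high control.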
Each line names hits and unclear results; the compound was inactive in the other large screens; ! = repeats disagree. Only some compounds are listed: those with a hit (about 3% of all), similar ones and a draw of the others.

CCCCCCN1C=C/C(=C\C=C(C#N)C#N)c2ccccc21	Myeloid diff MLP active
COc1ccc(CN(C)C(=O)C(Cc2ccccc2)NC(=O)c2ccccc2)cc1F (centres undefined)	Cardio protect 50
CC(Sc1nc2ccccc2c(=O)n1CC1CCCO1)C(=O)Nc1ccc(S(N)(=O)=O)cc1 (centres undefined)	none
CC(C)Cn1c2nc3ccccc3nc2c2c(=O)n(CCN3CCOCC3)cnc21	Myeloid diff MLP active
c1ccc(CNc2nc(NCc3ccccc3)c3ccccc3n2)cc1	Granule exo inh 61
CCOC(=O)c1ccc(NC(=O)COc2ccccc2CNCCc2ccccc2)cc1	Granule exo inh 69
CC[n+]1c(/C=C2/C=C(C)CC(C)(C)C2)sc2ccc(OC)cc21	Myeloid diff MLP active
COc1ccc(-c2csc(NC(C)c3nc4cc(Cl)c(Cl)cc4n3CCCO)n2)cc1 (centres undefined)	none
CC(=NO)C1CCC2C3CCC4CC(=NO)CCC4(C)C3C(C)(O)CC12C (centres undefined)	Cardio protect 60
COc1ccccc1N1CCN(S(=O)(=O)c2ccc(-n3cnnn3)cc2)CC1	none
O=C(/C=C/c1cccc(F)c1)Nc1cc(S(=O)(=O)N2CCOCC2)ccc1N1CCCC1	Pemphigus Ab inh -24
C[C@H](CO)N1C[C@H](C)[C@@H](CN(C)C(=O)Nc2ccc(C(F)(F)F)cc2)Oc2ccc(NS(=O)(=O)c3ccc(F)cc3)cc2C1=O	none (no result: Pemphigus Ab inh)
CC(OC(=O)/C(C#N)=C/c1ccc(N(C)C)cc1)C(=O)N(C)c1ccccc1 (centres undefined)	HNF4A DNA FP 107
CCC1CCCCN1C(=O)COC(=O)COc1ccc(Br)cc1 (centres undefined)	none
Oc1c(Br)cc(Br)cc1/C=N/c1nccs1	Cardio protect 57
CCOC(=O)C1=C(COC(=O)CCNS(=O)(=O)c2ccc(C)c(C)c2)NC(=O)NC1C (centres undefined)	none (no result: Pemphigus Ab inh)
Clc1ccc(-c2ccc(/C=N/Nc3cc(N4CCOCC4)nc(N4CCOCC4)n3)o2)cc1	Granule exo inh 82.7
O=C(Nc1ccc(OCC(F)(F)C(F)F)cc1)c1ccncc1	Pemphigus Ab inh -13
CCN(CC)C(CNC(=O)c1cc(=O)[nH]c2ccccc12)c1ccccc1Cl (centres undefined)	none (no result: Myeloid diff MLP, Pemphigus Ab inh)
COc1c(O)cccc1/C=N/NC(=O)Cn1ccnc1C	Cardio protect 57.0
COc1ccc(-n2nnnc2C(c2cccs2)N2CCN(C/C=C/c3ccccc3)CC2)cc1 (centres undefined)	none (no result: Pemphigus Ab inh)
O=C(Nc1ccc2nc(-c3cccs3)[nH]c2c1)c1ccco1	Myeloid diff MLP active
COc1ccc(C(=O)NCCOc2ccccc2)cc1S(=O)(=O)N1CCOCC1	none
CCn1c2ccccc2c2c3ncc4cccn4c3ccc21	Myeloid diff MLP active
COc1cc(C(=O)Nc2ccccc2C(=O)Nc2ccccn2)cc(OC)c1OC	Cardio protect 60.2, Myeloid diff MLP inconclusive
O=C(Cc1csc(NC(=O)Nc2cccc(Cl)c2)n1)NC1CCCC1	none
O=C1N=c2ccccc2=C1c1sc(Nc2cccc(O)c2)nc1O	Cardio protect 54, Myeloid diff MLP inconclusive
COc1ccc(-c2cc(=O)oc3c(C)c(OC(C)C(C)=O)ccc23)cc1 (centres undefined)	Myeloid diff MLP active
O=C1NC(c2cccs2)Nc2ccccc21 (centres undefined)	Cardio protect 66
N#Cc1c(-c2ccccc2F)cc(C2CC2)nc1SCC(=O)c1cccs1	Myeloid diff MLP active
N/C(=N/OC(=O)c1ccccc1Cl)c1ncc([N+](=O)[O-])s1	Myeloid diff MLP active
Cc1ccccc1N=Cc1cc2c(cc1[N+](=O)[O-])OCO2	Cardio protect 62.0
CCOC(=O)c1[nH]c(C)c(C(=O)Nc2cccc(Cl)c2C)c1C	Myeloid diff MLP active
C[C@H](CO)N1C[C@H](C)[C@H](CN(C)C(=O)Nc2ccc(F)cc2)OCc2ccccc2-c2c(n(C)c3ccccc23)C1=O	none
Cc1[nH]n2c(=O)c3c(nc2c1-c1ccc(Cl)cc1)CCC3	Cardio protect 54.5
COc1ccc(OC)c(/C=C/C(=O)N2CCCc3ccccc32)c1	none
COc1ccc(OCC(=O)Nc2ccc(S(=O)(=O)Nc3cc(C)nc(C)n3)cc2)cc1	none
CCOc1ccc(NC(=O)CN(C)C(=O)c2c(-c3ccccc3Cl)noc2C)cc1OCC	none
O=C(NCc1cccnc1)c1ccc(-c2ccc(Cl)cc2)o1	Pemphigus Ab inh 57.7
CCCCCOC(=O)C1C2C=CC3(CN(c4ccccc4C)C(=O)C13)O2 (centres undefined)	Myeloid diff MLP active
CCOC(=O)[C@]12CCCC=C1N(Cc1ccco1)C(=O)[C@H](CC(=O)N1CCN(C(=O)c3ccco3)CC1)C2	none (no result: Cardio protect, Pemphigus Ab inh)
NC(CSC1(c2ccc(F)cc2)c2ccccc2-c2ccccc21)C(=O)O (centres undefined)	none
C/C(=N\NC(=O)c1cc(C2CC2)nc2ccccc12)c1ccc(C)s1	none
CN1CCc2c(sc3nc(SCC(N)=O)n(-c4ccc(Cl)cc4)c(=O)c23)C1	HNF4A DNA FP 43.4
Cc1cc(Nc2cccc(F)c2)nc(NCc2ccccc2)n1	Myeloid diff MLP active
COc1ccc(N2CCN(C(=O)c3cccc(Cn4cc(Cl)cn4)c3)CC2)cc1	Pemphigus Ab inh 26
O=C(Nc1ccc2c(c1)OCCO2)c1ccccc1F	none
COc1ccc(CC(=O)NCc2n[nH]c(=S)n2-c2cccc(C)c2)cc1	none
Cc1cc(C(=O)c2ccc3ccccc3c2)c(C)o1	Granule exo inh 73.2
CCOC(=O)NC1(C(F)(F)F)N=C(c2ccccc2)NC1=O (centres undefined)	Pemphigus Ab inh inconclusive
Cc1ccc2oc(-c3cccc(NC(=O)/C=C/c4cccc([N+](=O)[O-])c4)c3C)nc2c1	none
COc1cc(/C=N/NC(=O)c2c(-c3c(Cl)cccc3Cl)noc2C)ccc1OCC(N)=O	none
CCCc1ccc(C(O)c2ncc(-c3cccc(C)c3)[nH]2)cc1 (centres undefined)	none (no result: Pemphigus Ab inh)
CN(C)c1ccc(NC(=O)C[n+]2ccccc2)cc1	Granule exo inh 56
C=CCN1C=CC(=CC=C(C#N)C#N)C=C1	none
COc1ccccc1NC(=O)C1=C(C)N(c2ccccc2)C(=S)NC1c1cccc(C(F)(F)F)c1 (centres undefined)	none
COc1ccc(NC(=O)Nc2ccc(O)c3ccccc23)cc1	none (no result: Granule exo inh, Cardio protect, HNF4A DNA FP, Myeloid diff MLP, SENP1 inh)
Cc1cccc(C(=O)N2CCC(=O)N(C(COCc3cccc(C(F)(F)F)c3)Cc3ccccc3)CC2)c1 (centres undefined)	Myeloid diff MLP active
O=c1[nH]c2ccccc2nc1Cc1ccc([N+](=O)[O-])cc1	none
